HDAC3 inhib – human HDAC3 inhibition | recombinant HDAC3, fluorogenic peptide/trypsin coupled, fluorescence | inhibition, % at 8.3 µM | 320,000 tested, 0.15% active | AID 2718; in the data active = inhibition above about 26%, passing the limit was not always enough
Target sequence (O15379 whole entry, looked up): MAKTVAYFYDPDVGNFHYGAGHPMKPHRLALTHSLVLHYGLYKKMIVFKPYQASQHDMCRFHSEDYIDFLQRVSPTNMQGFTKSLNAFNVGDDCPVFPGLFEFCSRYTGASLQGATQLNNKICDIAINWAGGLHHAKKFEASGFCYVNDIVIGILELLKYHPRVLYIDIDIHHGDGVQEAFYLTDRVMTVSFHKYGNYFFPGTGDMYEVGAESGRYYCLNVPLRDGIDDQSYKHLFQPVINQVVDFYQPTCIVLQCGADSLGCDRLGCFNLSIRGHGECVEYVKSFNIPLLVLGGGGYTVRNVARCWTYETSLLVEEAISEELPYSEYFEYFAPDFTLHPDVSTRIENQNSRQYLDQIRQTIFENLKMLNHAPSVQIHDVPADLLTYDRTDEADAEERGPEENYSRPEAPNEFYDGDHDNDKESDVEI
Yeast superoxide – caloric restriction mimetics inhibiting age-related superoxide in yeast | superoxide response (% of plate mean), % at 10 µM | 330,000 tested, 0.18% active | S. cerevisiae aged cells, superoxide DHE fluorescence; stronger effect = lower value;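 active = superoxide response under a set limit, about three screen SD below normal, cut at about 65% in these data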;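 note: yeast aged for seven days with compound at 30 °C before DHE staining; 100% = average MFI of all compound-treated wells on the plate with controls excluded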
IDE cell activ – boosts human insulin-degrading enzyme activity in HEK cells; FAbeta-B cleavage, fluorescence polarization; 0% vehicle, 100% cell-free pure enzyme wells; 340,000 tested, 0.073% active; P14735; activation, % at 5.96 µM;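 active = activation above the mean of all tested compounds plus 3 SD, set per screening campaign, cut at about 17% in these data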
Efflux pump inh – blocks antifungal efflux pumps in multiplex yeast assay | S. cerevisiae Candida pump triplex, Nile Red efflux | inhibition, % at 10 µM | 330,000 tested, 0.44% active | AID 485275;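 active = plate passing quality check with inhibition over a set limit, or well fluorescence over plate mean plus 4 SD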;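 note: Nile Red retained in pooled yeast measured as flow cytometry median fluorescence; 0% = buffer negative control and 100% = Enniatin B positive control; higher means more Nile Red kept so more efflux inhibition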
Tb MetRS inh – Trypanosoma brucei MetRS inhibition; purified T. brucei MetRS, ATP depletion, Kinase-Glo luminescence; inhibition, % at 11.9 µM; 360,000 tested, 0.4% active; AID 624268;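 active = inhibition above a per-plate cutoff of the control wells' mean inhibition plus 3 SD, cut at about 5.5% in these data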;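 note: 0% = DMSO wells median and 100% = median of wells with control inhibitor compound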
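Material: parasite MetRS enzyme / Replication: singlicate, one well per compound / Signal: luminescence of leftover ATP / Schedule: 2 h aminoacylation at 25 °C after 15 min preincubation / Medium: HEPES-MgCl2-KCl buffer plus DTT, spermine, BSA, pyrophosphatase / Doses: 11.9 µM single point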
IDE inh – inhibits human insulin-degrading enzyme in HEK cells. P14735. inhibition, % at 5.59 µM. AID 434962. FAbetaB cleavage, fluorescence polarization. 320,000 tested, 0.41% active;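 active = percent inhibition above the average of all tested compounds plus 3 SD, set per screening campaign, cut at about 16% in these data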;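 note: IDE supplied by intact live HEK cells; FP after avidin binding of uncleaved biotin substrate so inhibition keeps polarization high; 0% = DMSO wells and 100% = 60 µM reference IDE inhibitor Ii1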
An asterisk follows results filed as active; / = not tested or not shown. An excerpt weighted towards active compounds, which were near 1.4% of everything screened.

SMILES	HDAC3 inhib	Yeast superoxide	IDE cell activ	Efflux pump inh	Tb MetRS inh	IDE inh
C#CCn1c(=NC(=O)c2sc3ccccc3c2Cl)sc2cc(S(N)(=O)=O)ccc21	1	94	-11	0	0	8
CCOC(=O)C1CCN(S(=O)(=O)c2cc(C(=O)OC)n(C)c2)CC1	-6	98	0	0	0	1
CN(c1ccc(OCC(=O)Nc2cc(Cl)ccc2C(=O)O)cc1)S(=O)(=O)c1ccc(F)cc1	0	59*	2	0	0	4
N#C/C(=C/c1ccc(-c2cc(C(=O)O)cc(C(=O)O)c2)o1)c1nc2ccccc2s1	15	109	/	0.8*	/	27*
N#CCCn1cc(/C=N/O)c(-c2ccc(-c3ccccc3)cc2)n1	5	98	3	0	0	3
O=C(Nc1ccc(N2CCN(C(=O)c3ccc(Cl)cc3)CC2)cc1)c1cccnc1	-3	114	6	0	-1	-2
Cc1ccc(OCCSc2nc3ccccc3n2CC(=O)O)cc1	8	105	4	0	0	2
C[C@H](CO)N1C[C@H](C)[C@@H](CN(C)C)Oc2c(NC(=O)CCCCCC(=O)Nc3ccccc3N)cccc2C1=O	67*	96	-1	0	0	5
O=P(COCCOCCOCCOCP(=O)(c1ccccc1)c1ccccc1)(c1ccccc1)c1ccccc1	-9	94	6	0	0	5
CC(=O)N1N=C(c2ccccc2O)CC1c1cccs1 (stereo unspecified)	-4	97	-4	0	0	0
CCN(CC)C(=O)CSc1nc2ncc(Br)cc2[nH]1	3	102	1	0	2	-7
O=C(CSC1=NCCS1)c1ccc(Cl)cc1	72*	104	4	0	0	9
COc1cccc(C(=O)SC2=NCCS2)c1	49*	95	0	0	-1	-2
O=C(CNc1cc(S(=O)(=O)N2CCOCC2)ccc1NCC1CCCO1)Nc1ccc(F)c(F)c1 (stereo unspecified)	-5	102	2	0	8.5*	-3
CC(=O)NN1C(=O)/C(=C\c2ccc(Cl)cc2)SC1=S	2	88	0	1	0	2
CCc1ccc(NC(=O)CSc2nc3ncc(Br)cc3[nH]2)cc1	-5	91	2	0	0	-1
CCOc1ccc2[nH]c3c(N4CCc5ccccc5C4)ncnc3c2c1	-3	89	/	0	2	28*
Cc1cccc(C(=O)NCCN2CCOCC2)c1[N+](=O)[O-]	-3	110	28*	-5	1	1
O=C(COc1ccc(F)cc1)Nc1nnc(-c2ccncc2)s1	-6	94	5	0	-1	-1
C#CCSc1nncn1C(=O)/C=C/c1ccccc1	73*	104	/	0	/	-4
C#CCOc1ccc(CNC[C@H]2O[C@@H](n3ccc(=O)[nH]c3=O)[C@H](O)[C@@H]2O)cc1	/	/	/	/	0	/
O=S(=O)(c1ccc2c(c1)OCCO2)C1CCC(S(=O)(=O)c2c(F)cccc2F)CC1 (stereo unspecified)	40*	98	1	0	0	7
CCCn1c(N/N=C\C=C\c2ccccc2)nc2c1c(=O)[nH]c(=O)n2C	-2	90	-2	0	0	16*
Cc1ccc(Cc2c(C)nc3nc(SCC(=O)NCCCN4CCCCCC4)nn3c2C)cc1	33*	90	/	0	/	-4
Cc1ccc2nc(N(CCCN(C)C)C(=O)COc3ccc(Cl)cc3)sc2c1	6	82	22*	0	0	0
SMILES	HDAC3 inhib	Yeast superoxide	IDE cell activ	Efflux pump inh	Tb MetRS inh	IDE inh
Cc1ccccc1NC(=O)c1sc2nc(N3CCOCC3)c3c(c2c1N)CCCC3	-1	122	-22	0	0	5
O=C1C(SCCO)=C(SCCO)C(=O)c2ccccc21	3	107	-121	0	2	53*
Cc1cccc(NC(=O)C2CC(=O)OC23CCCCC3)c1 (stereo unspecified)	0	99	-3	0	0	4
CN(C)S(=O)(=O)Nc1ccc2c(c1)Cc1ccccc1-2	-1	97	-3	0	-1	6
CN(C)CCCNc1ccc(S(N)(=O)=O)cc1[N+](=O)[O-]	2	94	1	0	0	-2
O=Cc1coc2c(ccc3ccccc32)c1=O	-1	104	/	1.9*	/	6
COc1cc(/C=C2\SC(=S)N(c3cccnc3)C2=O)ccc1O	2	96	-90	0	0	45*
C[C@@H]1CN([C@H](C)CO)C(=O)c2cccc(NC(=O)NC3CCCCC3)c2O[C@@H]1CN(C)C(=O)Nc1ccc(C(F)(F)F)cc1	28*	81	0	0	0	-2
CCOC(=O)c1ccc(N2CSC3=C(C#N)C(c4cccs4)CC(=O)N3C2)cc1 (stereo unspecified)	31*	107	-4	0	1	4
C#CCOCCOCCOCCNc1nc(N2CCN(C(=O)CCCCCCCCCCNC(=O)Cn3cc(CCCCCN)nn3)CC2)nc(N2CCN(C(=O)CCCCCCCCCCNC(=O)[C@@H](CCC(=O)O)n3cc(CCCCCN)nn3)CC2)n1	12	102	2	0	0	-5
O=C(O)c1ccccc1Nc1ccc([N+](=O)[O-])cc1	-5	126	28*	0	0	-14
Cc1cc(Br)c(NC(=O)CSc2n[nH]c(N)n2)c(Br)c1	1	109	8	-1	0	6
COc1ccc(OC)c2sc(N3CCN(C(=O)c4ccc5ncsc5c4)CC3)nc12	-5	107	4	0	-1	2
COC(=O)c1ccc(OC(=O)c2ccccn2)cc1	46*	85	5	0	0	9
O=C(O)c1ccc(N=Nc2c(O)[nH]c3ccc(Br)cc23)cc1	4	104	-3	1	-1	3
COc1ccccc1OCC(=O)Nc1nnc(C2CCCC2)s1	-3	109	9	0	0	1
Cc1occc1C(=O)NNC(=O)c1ccc(F)cc1	4	98	3	0	0	0
Cc1cccc(NS(=O)(=O)c2ccc3[nH]c(=O)oc3c2)c1C	6	110	-6	0	0	0
CCCCN(CCCC)c1nc(-c2ccncc2)nc2ccccc12	1	65*	5	0	0	1
Cc1[nH]c2ccccc2c1C(=O)c1cc(Cc2ccccc2)sc1N	/	/	/	/	1	/
S=C1NC2=C(CCCC2=C2SCCCS2)C(c2ccccc2)N1 (stereo unspecified)	43*	96	-5	0	-1	-1
CC(OC(=O)c1ccc(Cl)nc1)C(=O)Nc1ccc2c(c1)OCO2 (stereo unspecified)	0	94	8	0	0	-6
CN(C)CCCN(C(=O)COc1ccc(Cl)cc1)c1nc2ccc(F)cc2s1	2	113	18*	0	-1	8
CCc1cc2ccc(C)cc2nc1SCC(=O)c1ccc(NC(C)=O)cc1	68*	96	-1	0	0	3
O=C(O)c1ccccc1Nc1ccccc1C(=O)O	/	105	5	0	-1	1
CO/N=C/c1ccc(N2CCN(C(=O)c3ccc(C)cc3)CC2)c([N+](=O)[O-])c1	3	76	11	0	16*	-2
